Experimental data of several laboratories.
EGFR del746-750: Epidermal growth factor receptor (EGFR, Homo sapiens, UniProt P00533, del746-750)
EGFR L861Q: Epidermal growth factor receptor (EGFR, Homo sapiens, UniProt P00533, L861Q)
EGFR G719S: Epidermal growth factor receptor (EGFR, Homo sapiens, UniProt P00533, G719S)
EGFR L858R: Epidermal growth factor receptor (EGFR, Homo sapiens, UniProt P00533, L858R)
EGFR T790M: Epidermal growth factor receptor (EGFR, Homo sapiens, UniProt P00533, T790M)
EGFR: Epidermal growth factor receptor (EGFR, Homo sapiens, UniProt P00533)

O=C(Nc1c[nH]nc1C(=O)NC1CCNCC1)c1cc(F)cc(F)c1  remaining binding (Epidermal growth factor receptor (EGFR, Homo sapiens, UniProt P00533, G719C); binding; competition with immobilised ligand; 1 µM): 100%
O=C(Nc1cnc(Oc2ccc(F)cc2)nc1)N1CCc2ncccc2[C@@H]1c1ccc(F)cc1  remaining binding (EGFR del746-750; cell-free assay; competition with immobilised ligand; 1 µM): 100%
C[C@H]1CCN(c2nccc(-c3cnn4ncccc34)n2)C1  remaining binding (Epidermal growth factor receptor (EGFR, Homo sapiens, UniProt P00533, L858R/T790M); binding; 1 µM): 80%
CC(=O)N1CCC(c2ccc(C(=O)NC(=N)N)cc2C(F)(F)F)CC1  remaining binding (EGFR L861Q; cell-free assay; competition with immobilised ligand; 1 µM): 91%
CN(CCCC(F)(F)F)c1nccc(-c2cnn3ncccc23)n1  remaining binding (EGFR G719S; binding; 1 µM): 98%
Cc1c(C(=O)O)cc(-c2ccc(C3CCNCC3)cc2)c2ccc(-c3ccc(C(F)(F)F)cc3)cc12  remaining binding (EGFR L861Q; cell-free assay; competition with immobilised ligand; 1 µM): 100%
COc1cnc(Nc2cccc(S(N)(=O)=O)c2)nc1N1CCN(c2ccccc2)CC1  remaining binding (EGFR G719S; binding; competition with immobilised ligand; 1 µM): 100%
O=C(c1ccc(Nc2nccc(-c3cc4ccccc4s3)n2)cc1)N1CCC(N2CCCC2)CC1  remaining binding (EGFR L858R; binding; competition with immobilised ligand; 1 µM): 100%
N[C@@H]1CCN(c2nccc(-c3cnn4ncccc34)n2)C1  remaining binding (EGFR T790M; binding; 1 µM): 100%
COc1cc(-c2cn(C3CCc4ccccc4N(CC(F)(F)F)C3=O)nn2)ccc1-n1ccc(C)n1 (stereo not drawn)  remaining binding (EGFR T790M; cell-free assay; competition with immobilised ligand; 1 µM): 59%
COc1cnc(Nc2cccc(S(N)(=O)=O)c2)nc1N1CCN(c2ccccc2)C(=O)C1  remaining binding (EGFR L858R; binding; competition with immobilised ligand; 1 µM): 100%
F[C@@H]1CCN(c2nccc(-c3cnn4ncccc34)n2)C1  remaining binding (EGFR L858R; binding; 1 µM): 89%
O=C(c1ccc(Nc2ncc(Cl)c(-c3ccc(Cl)s3)n2)cc1)N1CCC(N2CCCC2)CC1  remaining binding (EGFR; binding; competition with immobilised ligand; 1 µM): 86%
Cn1nc(C(=O)NCc2ccc(C(=O)O)cc2)cc1-c1ccc2[nH]ccc2c1  remaining binding (EGFR; cell-free assay; competition with immobilised ligand; 0.1 µM): 100%
O=C(c1ccc(Nc2ncc(Cl)c(-c3cc4ccccc4s3)n2)cc1)N1CCC(N2CCCC2)CC1  remaining binding (EGFR L861Q; binding; competition with immobilised ligand; 1 µM): 92%
CO[C@@H](C)c1c(Nc2ccc([C@@H](N(C)C(=O)C3CCS(=O)(=O)CC3)C(F)(F)F)cc2)cnc2cc(Cl)nn12  remaining binding (EGFR G719S; cell-free assay; competition with immobilised ligand; 1 µM): 96%
CN(C)c1ncc(F)c(-c2cnn3ncccc23)n1  remaining binding (EGFR; binding; 1 µM): 82%
Cc1cnc(Nc2ccc(C(=O)N3CCC(N4CCCC4)CC3)cc2)nc1-c1cc2ccccc2s1  remaining binding (EGFR; binding; competition with immobilised ligand; 1 µM): 83%
c1cncc(-c2cccc(Nc3nccc(NC4CCCCC4)n3)c2)c1  remaining binding (EGFR T790M; binding; competition with immobilised ligand; 10 µM): 33%
Cc1cnn2ncc(-c3ccnc(N(C)C)n3)c2c1  remaining binding (Epidermal growth factor receptor (EGFR, Homo sapiens, UniProt P00533, del752-759); binding; 1 µM): 100%
CN(C)CC#Cc1ccc(OCCCc2sc(N3CCc4cccc(C(=O)Nc5nc6ccccc6s5)c4C3)nc2C(=O)O)c(F)c1  remaining binding (Epidermal growth factor receptor (EGFR, Homo sapiens, UniProt P00533, del747-752/P753S); cell-free assay; competition with immobilised ligand; 1 µM): 100%
O=C(NCC1CCOCC1)c1n[nH]cc1NC(=O)c1c(F)cccc1F  remaining binding (EGFR del746-750; binding; competition with immobilised ligand; 1 µM): 100%
O=C(NCCCN1CCOCC1)c1ccc(Nc2nccc(-c3cc4ccccc4s3)n2)cc1  remaining binding (EGFR L861Q; binding; competition with immobilised ligand; 1 µM): 99%
c1cnn2ncc(-c3ccnc(N4CCC45COC5)n3)c2c1  remaining binding (EGFR del746-750; binding; 1 µM): 89%
